According to ChEMBL document CHEMBL1139490, “Design, synthesis, and biological evaluation of prazosin-related derivatives as multipotent compounds” (J Med Chem, 2005):

Columns and labels:
[1] = target: T1, Alpha-1B adrenergic receptor (Rattus norvegicus, UniProt P15823); test: Blocking activity was assessed by antagonism of (-)-phenylephrine induced contraction of rat spleen (alpha1B adrenoceptor); assay type: functional, tissue-based; conditions: read-out: pA2 (converted)
T1 sequence (P15823 whole entry): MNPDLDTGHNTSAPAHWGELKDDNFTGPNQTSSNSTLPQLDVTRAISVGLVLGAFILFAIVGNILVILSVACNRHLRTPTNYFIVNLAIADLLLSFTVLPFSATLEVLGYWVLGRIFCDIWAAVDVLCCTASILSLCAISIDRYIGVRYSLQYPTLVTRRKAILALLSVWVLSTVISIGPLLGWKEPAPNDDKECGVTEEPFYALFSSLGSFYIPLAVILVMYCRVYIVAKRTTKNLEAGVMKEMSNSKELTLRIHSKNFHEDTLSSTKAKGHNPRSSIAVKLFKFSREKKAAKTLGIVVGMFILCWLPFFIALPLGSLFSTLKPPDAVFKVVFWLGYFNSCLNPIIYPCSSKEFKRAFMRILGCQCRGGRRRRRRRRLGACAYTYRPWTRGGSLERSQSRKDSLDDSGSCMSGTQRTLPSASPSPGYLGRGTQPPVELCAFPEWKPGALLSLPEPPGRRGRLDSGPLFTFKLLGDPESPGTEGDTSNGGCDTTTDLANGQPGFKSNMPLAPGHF

LNCaP [2] = test: Antiproliferative activity was determined by colorimetric MTS assay in LNCaP cells after 72 hr of incubation with compounds (1-100 uM); Not active at 100 uM; assay type: functional, cell-based, Homo sapiens
Method in brief: (§1)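 LNCaP cells exposed 72 h to compounds (1–100 μM). Proliferation read by colorimetric MTS assay. IC50 is the concentration giving 50% inhibition of cell proliferation. Mean ± SD of three independent experiments.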

LNCaP [3] = test: Antioxidant activity against formation of ROS was determined in t-BuOOH treated LNCaP cells after 24 hr of incubation with compounds (1-100 uM); assay type: functional, cell-based; conditions: Homo sapiens
[4] = target: T2, Alpha-1A adrenergic receptor (Rattus norvegicus, UniProt P43140); test: Blocking activity was assessed by antagonism of (-)-noradrenaline induced contraction of rat prostatic vas deferens (alpha1A adrenoceptor); assay type: functional, tissue-based; conditions: read-out: pA2 (converted)
T2 sequence (P43140 whole entry): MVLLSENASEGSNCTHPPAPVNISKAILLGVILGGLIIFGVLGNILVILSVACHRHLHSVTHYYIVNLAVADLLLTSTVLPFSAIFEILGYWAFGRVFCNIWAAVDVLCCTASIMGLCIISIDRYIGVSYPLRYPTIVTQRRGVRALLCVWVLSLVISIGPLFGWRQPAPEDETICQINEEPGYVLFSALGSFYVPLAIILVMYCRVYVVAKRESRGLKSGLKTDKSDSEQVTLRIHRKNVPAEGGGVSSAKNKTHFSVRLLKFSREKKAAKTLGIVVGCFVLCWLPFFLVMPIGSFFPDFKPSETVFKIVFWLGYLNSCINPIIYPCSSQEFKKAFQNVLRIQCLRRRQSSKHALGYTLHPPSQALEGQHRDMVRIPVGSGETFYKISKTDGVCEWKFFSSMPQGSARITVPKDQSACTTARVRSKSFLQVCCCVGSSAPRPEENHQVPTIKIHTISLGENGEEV

[5] = target: T3, Alpha-1D adrenergic receptor (Rattus norvegicus, UniProt P23944); test: Blocking activity was assessed by antagonism of (-)-noradrenaline induced contraction of rat thoracic aorta (Alpha-1D adrenoceptor); assay type: functional, tissue-based; conditions: read-out: pA2 (converted)
T3 sequence (P23944 whole entry): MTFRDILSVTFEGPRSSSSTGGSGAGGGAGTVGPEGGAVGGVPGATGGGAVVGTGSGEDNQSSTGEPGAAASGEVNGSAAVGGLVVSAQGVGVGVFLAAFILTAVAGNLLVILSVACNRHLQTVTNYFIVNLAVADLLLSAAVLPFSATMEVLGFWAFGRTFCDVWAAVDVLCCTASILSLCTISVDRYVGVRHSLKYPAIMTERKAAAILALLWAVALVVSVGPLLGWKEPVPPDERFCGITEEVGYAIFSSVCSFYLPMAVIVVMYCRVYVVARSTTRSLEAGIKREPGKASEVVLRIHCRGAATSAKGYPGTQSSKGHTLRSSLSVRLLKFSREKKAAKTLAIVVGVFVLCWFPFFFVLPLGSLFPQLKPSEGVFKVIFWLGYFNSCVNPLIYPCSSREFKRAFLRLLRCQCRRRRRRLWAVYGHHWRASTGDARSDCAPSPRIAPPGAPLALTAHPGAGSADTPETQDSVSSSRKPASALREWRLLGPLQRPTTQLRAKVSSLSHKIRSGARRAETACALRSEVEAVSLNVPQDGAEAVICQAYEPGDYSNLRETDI

LNCaP [6] = test: Antiproliferative activity was determined by colorimetric MTS assay in LNCaP cells after 72 hr of incubation with compounds (1-100 uM); assay type: functional, cell-based; conditions: Homo sapiens; method in brief: as §1
[7] = target: T4, Alpha-1B adrenergic receptor (Homo sapiens, UniProt P35368); test: Equilibrium dissociation constant was evaluated by radio-receptor binding assays using [3H]prazosin to label cloned human alpha 1b expressed in CHO cells; assay type: cell-based
T4 sequence (P35368 whole entry): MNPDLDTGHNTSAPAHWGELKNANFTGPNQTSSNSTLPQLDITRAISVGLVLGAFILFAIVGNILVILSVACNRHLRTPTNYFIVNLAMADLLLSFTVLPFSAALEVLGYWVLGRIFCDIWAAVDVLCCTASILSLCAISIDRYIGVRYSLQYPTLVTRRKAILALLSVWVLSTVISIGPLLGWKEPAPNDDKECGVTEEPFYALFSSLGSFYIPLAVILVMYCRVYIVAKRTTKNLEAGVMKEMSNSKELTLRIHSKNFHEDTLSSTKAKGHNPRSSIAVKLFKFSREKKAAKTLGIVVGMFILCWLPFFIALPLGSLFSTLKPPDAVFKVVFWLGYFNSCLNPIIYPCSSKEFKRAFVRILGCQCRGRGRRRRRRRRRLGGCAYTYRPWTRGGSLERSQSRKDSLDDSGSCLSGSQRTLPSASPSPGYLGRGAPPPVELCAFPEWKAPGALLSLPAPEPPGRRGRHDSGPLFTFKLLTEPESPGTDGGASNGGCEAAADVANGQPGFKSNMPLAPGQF

[8] = target: T5, Alpha-1A adrenergic receptor (Homo sapiens, UniProt P35348); test: Equilibrium dissociation constant was evaluated by radio-receptor binding assays using [3H]prazosin to label cloned human alpha 1a expressed in CHO cells; assay type: cell-based
T5 sequence (P35348 whole entry): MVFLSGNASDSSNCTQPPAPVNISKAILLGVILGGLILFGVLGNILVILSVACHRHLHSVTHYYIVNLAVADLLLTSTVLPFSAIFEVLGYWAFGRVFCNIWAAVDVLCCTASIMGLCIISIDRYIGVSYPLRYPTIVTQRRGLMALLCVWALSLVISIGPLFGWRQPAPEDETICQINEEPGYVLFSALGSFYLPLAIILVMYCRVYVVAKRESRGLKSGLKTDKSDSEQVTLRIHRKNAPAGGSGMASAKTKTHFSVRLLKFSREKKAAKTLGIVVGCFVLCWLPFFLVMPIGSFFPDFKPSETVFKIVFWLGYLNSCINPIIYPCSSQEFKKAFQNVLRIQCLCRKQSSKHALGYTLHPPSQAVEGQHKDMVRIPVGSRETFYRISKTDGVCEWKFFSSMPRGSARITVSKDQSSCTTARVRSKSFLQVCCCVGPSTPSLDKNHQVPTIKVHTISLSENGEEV

LNCaP [9] = test: Antioxidant activity against formation of ROS was determined in t-BuOOH treated LNCaP cells after 24 hr of incubation with compounds (1-100 uM); Not active at 100 uM; assay type: functional, cell-based, Homo sapiens
[10] = target: T6, Alpha-1D adrenergic receptor (Homo sapiens, UniProt P25100); test: Equilibrium dissociation constant was evaluated by radio-receptor binding assays using [3H]prazosin to label cloned human alpha 1d expressed in CHO cells; assay type: cell-based
T6 sequence (P25100 whole entry): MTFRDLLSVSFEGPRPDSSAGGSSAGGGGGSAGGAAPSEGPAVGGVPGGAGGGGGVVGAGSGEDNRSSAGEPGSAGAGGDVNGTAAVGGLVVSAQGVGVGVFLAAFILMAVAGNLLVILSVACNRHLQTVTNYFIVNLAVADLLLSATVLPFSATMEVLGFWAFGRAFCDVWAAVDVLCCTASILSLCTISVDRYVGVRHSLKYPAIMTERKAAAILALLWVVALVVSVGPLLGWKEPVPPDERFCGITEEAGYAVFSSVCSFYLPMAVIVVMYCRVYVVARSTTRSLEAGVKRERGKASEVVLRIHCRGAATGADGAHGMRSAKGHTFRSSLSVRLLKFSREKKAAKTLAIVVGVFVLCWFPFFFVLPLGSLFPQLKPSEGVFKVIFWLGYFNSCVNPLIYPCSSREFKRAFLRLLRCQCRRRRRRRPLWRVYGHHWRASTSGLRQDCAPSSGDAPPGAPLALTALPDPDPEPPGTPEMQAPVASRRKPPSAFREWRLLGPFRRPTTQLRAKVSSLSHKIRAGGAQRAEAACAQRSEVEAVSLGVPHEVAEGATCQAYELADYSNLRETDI

LNCaP [11] = test: Antiproliferative activity in MTS assay in LNCaP cells after 72 hr at 1-100 uM; Inactive at 100 uM; assay type: functional, cell-based, Homo sapiens; method in brief: as §1
LNCaP [12] = test: Antioxidant activity against t-BuOOH induced ROS formation in LNCaP cells after 24 hr at 1-100 uM; Inactive at 100 uM; assay type: functional, cell-based, Homo sapiens

Row | Compound | Kb [1] [nM] | IC50 (LNCaP [2]) | IC50 (LNCaP [3]) [nM] | Kb [4] [nM] | Kb [5] [nM] | IC50 (LNCaP [6]) [nM] | Ki [7] [nM] | Ki [8] [nM] | IC50 (LNCaP [9]) | Ki [10] [nM] | IC50 (LNCaP [11]) | IC50 (LNCaP [12])
1 | O=C(O)CCCCC1CCSS1 (stereo not drawn) [LIPOIC ACID, ALPHA] | > 10000 | Not Active | 54900 | > 10000 | > 10000 | – | – | – | – | – | – | –
2 | COc1cc2nc(N3CCN(C(=O)C4CCSS4)CC3)nc(N)c2cc1OC (stereo not drawn) | 1.74 | – | – | 18.6 | 0.871 | 49600 | 0.537 | 0.813 | Not Active | 0.49 | – | –
3 | COc1cc2nc(N3CCN(C4=CC(=O)c5ccccc5C4=O)CC3)nc(N)c2cc1OC | 3.09 | – | 2630 | 22.9 | 0.891 | 8820 | 0.676 | 1.26 | – | 0.933 | – | –
4 | COc1cc2nc(N3CCNCC3)nc(N)c2cc1OC [AMINODIMETHOXYQUINAZOLINYLPIPERAZINE] | – | Not Active | – | – | – | – | – | – | Not Active | – | – | –
5 | COc1cc2nc(N3CCN(C(=O)CCCCC4CCSS4)CC3)nc(N)c2cc1OC (stereo not drawn) | 40.7 | Not Active | 83500 | 64.6 | 12 | – | 1.26 | 1.41 | – | 0.891 | – | –
6 | COc1cc2nc(N3CCN(C(=O)c4ccco4)CC3)nc(N)c2cc1OC [PRAZOSIN] | – | – | – | – | – | 67500 | – | – | Not Active | – | – | –
7 | COC1=CC(=O)c2ccccc2C1=O [2-Methoxy-1,4-naphthoquinone] | – | – | – | – | – | – | – | – | – | – | Not Active | Not Active
8 | COc1cc2nc(N3CCN(C(=O)CC4CCSS4)CC3)nc(N)c2cc1OC (stereo not drawn) | 1.02 | – | – | 1 | 0.912 | 52600 | 0.309 | 0.288 | Not Active | 0.389 | – | –
